One series deals with HSV-2. Kind of series: Virus-induced cytopathicity, HSV-2. Type of series: cell-based, herpes simplex virus type 2. The settings on record: read-out: Antiviral activity EC50 HSV-2. On the technique in general: Protection from cytopathic effect is a common read-out in antiviral testing.
The next series concerns HSV-1 TK–. Kind of series: Virus-induced cytopathicity, TK– HSV-1 KOS ACVr in HEL cells. Type of series: cell-based, herpes simplex virus type 1. The settings on record: read-out: Antiviral activity EC50 HSV-1 TK–.
Series [1] relates to HEL cells. Put plainly: Cytotoxicity, alteration of cell morphology. The series is classed as cell-based, human.
Series [2] in a line: Cytostatic activity, inhibition of cell growth. Conditions: human, HEL cells, Cytotoxicity Cell growth (CC50), Table 3. The series is classed as cell-based, human.
For a further series, the system named is Vaccinia virus. Put plainly: microbe, parasite or virus in culture. Type of series: cell-based. Conditions: for EC50: read-out: Antiviral activity EC50 Vaccinia virus.
In a further series the test system is HSV. Put plainly: Antiviral activity against HSV. The series is classed as cell-based, herpes simplex virus. Conditions: HEL.
In a further series the test system is herpesviruses. Kind of series: organism not typed. The series is classed as cell-based. The settings on record: for EC50: HEL.
The next series relates to TK+ VZV OKA strain. Type of series: cell-based, varicella-zoster virus.
The subject of the next series is TK– VZV 07-1 strain. Type of series: cell-based, varicella-zoster virus.
A further series deals with HCMV AD-169 strain. Kind of series: Virus-induced cytopathic effect, HCMV AD-169 strain in HEL cells. The series is classed as cell-based, human cytomegalovirus.
The subject of a further series is HCMV Davis strain. Kind of series: Virus-induced cytopathic effect, HCMV Davis strain in HEL cells. Type of series: cell-based, human cytomegalovirus.
Another series deals with HSV-1 mutant viruses. The series is classed as cell-based, herpes simplex virus type 1. The settings on record: Figure 2. In short, it runs like this: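 HSV-1 TK and DNA polymerase mutants were derived from the reference KOS strain and tested by CPE reduction. Confluent HEL cultures in 96-well plates were infected and incubated with varying test compound concentrations. Cytopathicity was scored once it was complete in untreated infected controls. […] Fold-resistance is EC50 mutant divided by EC50 wild-type KOS. Reference antiherpetic drugs were run alongside.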

The target in a further series is T1, HCMV DNA pol (Human cytomegalovirus, UniProt P08546).
T1 sequence (P08546 1-1242): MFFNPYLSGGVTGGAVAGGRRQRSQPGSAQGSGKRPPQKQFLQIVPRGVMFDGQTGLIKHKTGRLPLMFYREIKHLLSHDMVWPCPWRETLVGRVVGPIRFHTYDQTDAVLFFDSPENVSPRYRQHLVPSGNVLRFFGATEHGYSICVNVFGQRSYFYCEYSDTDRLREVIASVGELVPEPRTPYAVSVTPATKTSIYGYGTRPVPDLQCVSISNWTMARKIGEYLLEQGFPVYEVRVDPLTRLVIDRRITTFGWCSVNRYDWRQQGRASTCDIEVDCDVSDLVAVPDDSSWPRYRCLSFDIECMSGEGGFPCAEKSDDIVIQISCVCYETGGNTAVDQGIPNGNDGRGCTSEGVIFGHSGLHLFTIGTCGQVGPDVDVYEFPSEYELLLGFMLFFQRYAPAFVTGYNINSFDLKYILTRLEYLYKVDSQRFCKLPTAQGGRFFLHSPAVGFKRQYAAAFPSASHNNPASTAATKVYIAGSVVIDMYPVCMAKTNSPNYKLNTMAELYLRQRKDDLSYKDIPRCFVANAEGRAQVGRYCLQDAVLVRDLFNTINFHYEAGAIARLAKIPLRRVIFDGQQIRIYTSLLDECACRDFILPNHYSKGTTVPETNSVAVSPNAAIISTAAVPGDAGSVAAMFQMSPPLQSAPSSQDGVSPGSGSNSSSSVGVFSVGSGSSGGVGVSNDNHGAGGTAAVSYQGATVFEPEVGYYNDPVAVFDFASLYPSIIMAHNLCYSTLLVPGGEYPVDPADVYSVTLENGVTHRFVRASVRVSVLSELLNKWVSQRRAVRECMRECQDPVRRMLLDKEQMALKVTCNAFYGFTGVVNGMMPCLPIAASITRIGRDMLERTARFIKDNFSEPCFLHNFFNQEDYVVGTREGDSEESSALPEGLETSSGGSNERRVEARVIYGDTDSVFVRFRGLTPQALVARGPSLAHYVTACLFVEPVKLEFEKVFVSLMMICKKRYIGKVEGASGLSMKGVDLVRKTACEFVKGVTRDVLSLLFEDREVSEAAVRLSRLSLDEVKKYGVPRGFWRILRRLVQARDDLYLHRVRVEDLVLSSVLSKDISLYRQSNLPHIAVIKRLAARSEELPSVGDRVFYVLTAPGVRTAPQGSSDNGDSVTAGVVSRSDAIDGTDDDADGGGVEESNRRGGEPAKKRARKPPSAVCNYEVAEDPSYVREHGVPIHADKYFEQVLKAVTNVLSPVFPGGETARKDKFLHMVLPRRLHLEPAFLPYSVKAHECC
Kind of series: DNA polymerase inhibition, HCMV DNA pol. The series is classed as biochemical. The settings on record: IC50 HCMV DNA pol dGTP, calf thymus DNA, radiolabeled [3H]dGTP. In short, it runs like this:
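Recombinant or source enzyme not specified. HCMV DNA polymerase reaction uses activated calf thymus DNA as template/primer, 100 uM of each of three unlabeled dNTPs, and 0.5 uM rate-limiting tritium-labeled dNTP ([3H]dGTP or [3H]dTTP, as competitive substrate). The diphosphate form of the test compound is added in serial dilutions, up to 100 uM.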

The subject of the next series is HSV-1. Kind of series: Virus-induced cytopathicity, HSV-1. The series is classed as cell-based, herpes simplex virus type 1. The settings on record: read-out: Antiviral activity EC50 HSV-1; Table 4; HEL cells.
The test system of series [3] is HEL cells. Kind of series: Cytostatic activity, inhibition of cell growth. Type of series: cell-based, human.
[4] abbreviates: read-out: EC50 values, replication of HSV-1, HSV-2 and TK-HSV-1 (range).
Where [5] appears, read: read-out: EC50 against VZV, HCMV, HSV-1, HSV-2, and Vaccinia virus (range).

Read-outs that look alike come from different tables or passages of the source. Some results are limits rather than exact numbers.

The results in this text go back to publication PMC6287304 (Antiviral Chemistry & Chemotherapy, 2018).

By EC50 is commonly meant the concentration needed to bring the measured effect to its halfway point. The CC50 is the concentration at which the toxic effect on the cells reaches its halfway point. As usually defined, the IC50 is the concentration needed to halve the response being measured. Low readings indicate greater potency in that assay, high ones weaker potency in that assay.

On to `O=c1[nH]c(=O)n([C@H]2C[C@H](O)[C@@H](CO)O2)cc1/C=C/Br` [Brivudin, brivudin, reference compound], for which the EC50 is 112 ± 37 µM with HSV-2 (Human alphaherpesvirus 2, HEL) and 50 µM in the series with HSV-1 TK–. The “Cytotoxicity Cell morphology (MCC)” value with HEL cells [1] (Table 1) was greater than 300 μM; in the series on HEL cells [1] (Table 2) it was greater than 250 μM; in the series on HEL cells [1] (Table 3) it was no less than 300 μM. In addition, the midpoint of cytotoxicity in [2], the CC50 at 3 days, lay at 168 ± 41 µM.

On to `Nc1ccn(C[C@@H](CO)OCP(=O)(O)O)c(=O)n1` [Cidofovir, cidofovir], for which the CC50 at 3 days in [2] was 170 ± 61 µM.

In the case of `O=c1[nH]c(=O)c2ncn(C[C@@H](CO)OCP(=O)(O)O)c2[nH]1` [Compound 6, (S)-(((1–(2,6-Dioxo-1,2,3,6-tetrahydro-9H-purin-9-yl)-3-hydroxypropan-2-yl)oxy)methyl) phosphonic acid], the EC50 in the series on Vaccinia virus (Orthopoxvirus vaccinia, HEL) was 39 ± 27 µM; with HSV (setting [4]), 16 to 39 µM; in the series on herpesviruses (setting [5]) it was 17 to 43 µM. Moreover, the entries for the “Cytotoxicity Cell morphology (MCC)” value in the series with HEL cells [1] (Table 1) and in the series on HEL cells [1] (Table 2) were greater than 300 μM and greater than 100 μM, respectively. Besides, in the series with herpesviruses, the “anti-herpesvirus activity (in words)” value is on record as “able to inhibit the replication of herpesviruses”.

On to `Nc1nc2c(ncn2COCCO)c(=O)[nH]1` [Acyclovir, acyclovir, reference compound], for which the EC50 with Vaccinia virus (Orthopoxvirus vaccinia, HEL) was greater than 250 µM. In addition, in the series with HEL cells [1] (Table 2), the “Cytotoxicity Cell morphology (MCC)” value is recorded as greater than 250 μM.

For the molecule `O=c1[nH]c(=O)c2ncn(C[C@@H](CF)OCP(=O)(O)O)c2[nH]1` [Compound 8, (S)-(((1–(2,6-Dioxo-1,2,3,6-tetrahydro-9H-purin-9-yl)-3-fluoropropan-2-yl)oxy)methyl)phosphonic acid], the concentration for a half-maximal effect (EC50) in the series on Vaccinia virus (Orthopoxvirus vaccinia, HEL) is greater than 329 µM. In the series with HEL cells [1] (Table 1), the “Cytotoxicity Cell morphology (MCC)” value is greater than 329 μM.

Consider `C[C@H](Cn1cnc2c(=O)[nH]c(=O)[nH]c21)OCP(=O)(O)O` [Compound 9, (R)-(((1–(2,6-Dioxo-1,2,3,6-tetrahydro-9H-purin-9-yl)propan-2-yl)oxy)methyl)phosphonic acid], for which, in the series with Vaccinia virus (Orthopoxvirus vaccinia, HEL), the concentration for a half-maximal effect (EC50) is greater than 100 µM. In addition, the “Cytotoxicity Cell morphology (MCC)” value in the series with HEL cells [1] (Table 1) is given as greater than 100 μM.

With `O=c1[nH]c(=O)c2ncn(CC(CO)OCP(=O)(O)O)c2[nH]1` (racemic) [Compound 5, (RS)-(((1–(2,6-Dioxo-1,2,3,6-tetrahydro-9H-purin-9-yl)-3-hydroxypropan-2-yl)oxy)methyl)phosphonic acid], the EC50 with Vaccinia virus (Orthopoxvirus vaccinia, HEL) is 39 ± 27 µM; with HSV (setting [4]), 16 to 39 µM; with herpesviruses (setting [5]), 17 to 43 µM. For the same molecule, the “Cytotoxicity Cell morphology (MCC)” value with HEL cells [1] (Table 1) is recorded as no less than 300 μM; in the series on HEL cells [1] (Table 2), greater than 100 μM. Further, the “anti-herpesvirus activity (in words)” value with herpesviruses is listed as “able to inhibit the replication of herpesviruses”.

Consider `O=c1[nH]c(=O)c2ncn(CCOCP(=O)(O)O)c2[nH]1` [Compound 4, ((2–(2,6-Dioxo-1,2,3,6-tetrahydro-9H-purin-9-yl)ethoxy)methyl)phosphonic acid], for which the “selectivity index (ratio CC50/EC50)” value in the series on TK+ VZV OKA strain came out at 42; in the series on TK– VZV 07-1 strain it was 24; in the series on HCMV AD-169 strain, 11; in the series with HCMV Davis strain it was 13. Moreover, the “Antiviral activity EC50 Vaccinia virus” value in the series with Vaccinia virus is listed as “lacked activity”. Also, the EC50 with Vaccinia virus (Orthopoxvirus vaccinia, HEL) was greater than 345 µM; with HSV (setting [4]), 16 to 39 µM; with herpesviruses (read-out: EC50 values against VZV, HCMV, HSV-1, and HSV-2 (range)) it was 2.6 to 25.6 µM. Further, the “Cytotoxicity Cell morphology (MCC)” value in the series on HEL cells [1] (Table 1) is reported as greater than 345 μM. In addition, in the series on herpesviruses, the “anti-herpesvirus activity (in words)” value is “able to inhibit the replication of herpesviruses”. Besides, the “change of EC50 for DNA polymerase mutant viruses” value in the series with HSV-1 mutant viruses (HSV-1 DNA polymerase mutants, same magnitude as adefovir) is “increase in the EC50”. In addition, the “activity against viruses bearing mutations in the viral TK” value with HSV-1 mutant viruses (HSV-1 TK mutants) is on record as “remained active”.

As to `O=c1[nH]c(=O)c2ncn(C[C@H](CF)OCP(=O)(O)O)c2[nH]1` [Compound 7, (R)-(((1–(2,6-Dioxo-1,2,3,6-tetrahydro-9H-purin-9-yl)-3-fluoropropan-2-yl)oxy)methyl)phosphonic acid], the EC50 in the series on Vaccinia virus (Orthopoxvirus vaccinia, HEL) was greater than 313 µM. The “Cytotoxicity Cell morphology (MCC)” value in the series on HEL cells [1] (Table 1) is given as greater than 313 μM.

Turning to `Nc1nc2c(ncn2COCCOP(=O)(O)OP(=O)(O)OP(=O)(O)O)c(=O)[nH]1` [ACV-TP, acyclovir triphosphate], the IC50 on HCMV DNA pol is 0.77 ± 0.04 µM.

Regarding “4,4,5,5,6,6,7,7,8,8,9,9,10,10,11,11,11-Heptadecafluoroundecyl hydrogen ((2–(2,6-dioxo-1,2,3,6-tetrahydro-9H-purin-9-yl)ethoxy)methyl)phosphonate [Compound 19]”, the EC50 was greater than 100 µM in the series on HSV-1; greater than 100 µM in the series with HSV-2 (Table 4, HEL cells); greater than 100 µM with HSV-1 TK– (Table 4, HEL cells); greater than 100 µM in the series with Vaccinia virus. Further, the “Cytotoxicity Cell morphology (MCC)” value in the series on HEL cells [1] (Table 3) is no less than 100 μM; with HEL cells [1] (Table 4), greater than 100 μM. Moreover, the “anti-herpesvirus activity (in words)” value in the series on herpesviruses was “did not display any potent anti-herpesvirus activity”.

As to `CCCCCCCCCCCCCCCCOCCCOP(=O)(O)COCCn1cnc2c(=O)[nH]c(=O)[nH]c21` [Compound 18, 3-(Hexadecyloxy)propyl hydrogen ((2–(2,6-dioxo-1,2,3,6-tetrahydro-9H-purin-9-yl)ethoxy)methyl)phosphonate], the EC50 was greater than 100 µM with Vaccinia virus (Orthopoxvirus vaccinia, HEL); 1.8 to 4 µM in the series with HSV (read-out: EC50 values against HSV-1 and HSV-2 (range)). For the same molecule, the “Cytotoxicity Cell morphology (MCC)” value in the series on HEL cells [1] (Table 3) is recorded as 100 μM; in the series with HEL cells [1] (Table 4) it was greater than 100 μM. The “increase in cytostatic activity versus parent compound 4” value in the series with HEL cells [3] is on record as 11 fold.

In the case of `O=c1nc(NC2CC2)c2ncn(CCOCP(=O)(O)O)c2[nH]1` [Compound 17, ((2–(6-(Cyclopropylamino)-2-oxo-2,3-dihydro-9H-purin-9-yl)ethoxy)methyl)phosphonic acid], the concentration giving a half-maximal response (EC50) with Vaccinia virus (Orthopoxvirus vaccinia, HEL) was greater than 100 µM. Further, the “Cytotoxicity Cell morphology (MCC)” value with HEL cells [1] (Table 3) is on record as greater than 100 μM. Further, the “activity in all assays (in words)” value with herpesviruses was “completely inactive in all assays”.

With `Nc1nc(O)c2ncn(COC(CO)CO)c2n1` [Ganciclovir, ganciclovir, reference compound], the EC50 in the series on Vaccinia virus (Orthopoxvirus vaccinia, HEL) was greater than 100 µM. Further, in the series on HEL cells [1] (Table 2), the “Cytotoxicity Cell morphology (MCC)” value is greater than 100 μM. The molecule also had a CC50 at 3 days in series [2] of no less than 317 µM.
